{"data": "Measured values from different studies", "PIK3CA": "Phosphatidylinositol 4,5-bisphosphate 3-kinase catalytic subunit alpha isoform (PIK3CA, Homo sapiens, UniProt P42336)", "PIK3CA M1043I": "Phosphatidylinositol 4,5-bisphosphate 3-kinase catalytic subunit alpha isoform (PIK3CA, Homo sapiens, UniProt P42336, M1043I)", "PIK3CA E545A": "Phosphatidylinositol 4,5-bisphosphate 3-kinase catalytic subunit alpha isoform (PIK3CA, Homo sapiens, UniProt P42336, E545A)", "PIK3CA E545K": "Phosphatidylinositol 4,5-bisphosphate 3-kinase catalytic subunit alpha isoform (PIK3CA, Homo sapiens, UniProt P42336, E545K)", "note": "Compare with care: the assays were run in different laboratories."}
{"SMILES": "CC(C)=CC(=O)CCCC(=O)N1CCN(c2nc(-c3cnc(N)nc3C(F)F)nc(N3CCOCC3)n2)CC1", "target": "PIK3CA", "observed": "cell-free assay", "method": "TR-FRET", "quantity": "kinact", "value": "2.6e-05 s⁻¹"}
{"SMILES": "O=C(O)c1cc(-c2ccc(C3CCNCC3)cc2)c2ccc(-c3ccc(C(F)(F)F)cc3)cc2c1", "target": "Phosphatidylinositol 4,5-bisphosphate 3-kinase catalytic subunit alpha isoform (PIK3CA, Homo sapiens, UniProt P42336, C420R)", "observed": "cell-free assay", "method": "competition with immobilised ligand", "concentration": "1 µM", "quantity": "remaining binding", "value": "95%"}
{"SMILES": "CS(=O)(=O)Nc1cc(-c2ccc3ncnc(Nc4ccc(F)c(Cl)c4)c3c2)cnc1Cl", "target": "PIK3CA", "observed": "enzyme activity", "action": "inhibitor", "method": "FRET", "concentration": "10 µM", "quantity": "inhibition", "value": "90 to 100%"}
{"SMILES": "COc1ccnn2ncc(-c3ccnc(N(C)C)n3)c12", "target": "PIK3CA", "observed": "binding", "concentration": "1 µM", "quantity": "remaining binding", "value": "100%"}
{"SMILES": "Nc1ncnc2occ(-c3ccc(NC(=O)Nc4cc(C(F)(F)F)ccc4F)cc3)c12", "target": "PIK3CA M1043I", "observed": "cell-free assay", "action": "inhibitor", "concentration": "20 µM", "quantity": "remaining signal", "value": "100%"}
{"SMILES": "c1cnn2ncc(-c3ccnc(N4CCC45COC5)n3)c2c1", "target": "PIK3CA M1043I", "observed": "binding", "concentration": "1 µM", "quantity": "remaining binding", "value": "67%"}
{"SMILES": "CCC(=N\\O)/C(C)=C/c1ccc(F)cc1", "target": "PIK3CA M1043I", "observed": "cell-free assay", "method": "competition with immobilised ligand", "concentration": "1 µM", "quantity": "remaining binding", "value": "88%"}
{"SMILES": "C=CC(=O)NCCCCC(=O)N1CCN(c2nc(-c3cnc(N)nc3C(F)F)nc(N3CCOCC3)n2)CC1", "target": "PIK3CA", "observed": "ligand displacement", "method": "TR-FRET", "quantity": "kinact", "value": "9.6e-05 s⁻¹"}
{"SMILES": "N[C@@H]1CCN(c2nccc(-c3cnn4ncccc34)n2)C1", "target": "PIK3CA M1043I", "observed": "binding", "concentration": "1 µM", "quantity": "remaining binding", "value": "100%"}
{"SMILES": "CCC(=O)N[C@@H]1CC[C@H](C(=O)N(C)c2ccc(-c3nc4ccccc4o3)cc2)C1", "target": "PIK3CA", "observed": "cell-free assay", "method": "competition with immobilised ligand", "concentration": "1 µM", "quantity": "remaining binding", "value": "88%"}
{"SMILES": "C=CC(=O)N(C)CCCCC(=O)N1CCN(c2nc(-c3cnc(N)nc3C(F)F)nc(N3CCOCC3)n2)CC1", "target": "PIK3CA", "observed": "cell-free assay", "method": "TR-FRET", "quantity": "kinact/KI", "value": "20300 M⁻¹ s⁻¹"}
{"SMILES": "F[C@@H]1CCN(c2nccc(-c3cnn4ncccc34)n2)C1", "target": "PIK3CA", "observed": "binding", "concentration": "1 µM", "quantity": "remaining binding", "value": "100%"}
{"SMILES": "NS(=O)(=O)c1cc(NC(=O)Cc2ccccc2)ccc1Oc1cccc(Cl)c1", "target": "PIK3CA E545A", "observed": "cell-free assay", "method": "competition with immobilised ligand", "concentration": "1 µM", "quantity": "remaining binding", "value": "69%"}
{"SMILES": "O=S(=O)(Nc1cc(Sc2ncn[nH]2)c(O)c2ccccc12)c1ccc(-c2ccccc2)cc1", "target": "PIK3CA", "observed": "enzyme activity", "action": "inhibitor", "concentration": "1 µM", "quantity": "remaining activity", "value": "≥ 75%"}
{"SMILES": "COCCOc1nc(-c2ccc(Cl)nc2)nc2c1CN(C(=O)c1ncn3ccccc13)CC2", "target": "Phosphatidylinositol 4,5-bisphosphate 3-kinase catalytic subunit alpha isoform (PIK3CA, Homo sapiens, UniProt P42336, H1047Y)", "observed": "cell-free assay", "method": "competition with immobilised ligand", "concentration": "0.1 µM", "quantity": "remaining binding", "value": "79%"}
{"SMILES": "C=CC(=O)N1CCC(C(=O)N(C)CCCC(=O)N2CCN(c3nc(-c4cnc(N)nc4C(F)F)nc(N4CCOCC4)n3)CC2)CC1", "target": "PIK3CA", "observed": "cell-free assay", "method": "TR-FRET", "quantity": "kinact/KI", "value": "33600 M⁻¹ s⁻¹"}
{"SMILES": "Cc1ccc(C(=O)Nc2ccc(CN3CCN(C)CC3)c(C(F)(F)F)c2)cc1C#Cc1cnc2cccnn12", "target": "PIK3CA E545K", "observed": "enzyme activity", "action": "inhibitor", "concentration": "23.5 nM", "quantity": "remaining activity", "value": "88%"}
{"SMILES": "CCCCNc1ncc2c(-c3ccc(F)cc3)nn(C[C@H]3CC[C@H](N)CC3)c2n1", "target": "PIK3CA", "observed": "target engagement in cells", "action": "inhibitor", "method": "chemoproteomics", "concentration": "20 mM", "quantity": "inhibition", "value": "70.8%"}
{"SMILES": "O=C(CSc1nc2nccnc2c(=O)n1CCc1ccccc1)Nc1ccccc1", "target": "PIK3CA", "observed": "enzyme activity", "action": "inhibitor", "concentration": "10 µM", "quantity": "inhibition", "value": "< 20%"}
{"SMILES": "CN(C)c1nccc(-c2cnn3ncccc23)n1", "target": "Phosphatidylinositol 4,5-bisphosphate 3-kinase catalytic subunit alpha isoform (PIK3CA, Homo sapiens, UniProt P42336, H1047L)", "observed": "binding", "concentration": "1 µM", "quantity": "remaining binding", "value": "73%"}
{"SMILES": "O=c1nc(-c2ccccn2)sc2ccccc12", "target": "PIK3CA E545K", "observed": "cell-free assay", "method": "competition with immobilised ligand", "concentration": "1 µM", "quantity": "remaining binding", "value": "65%"}
{"SMILES": "Cc1ccc(C(=O)NCc2ccsc2)cc1C#Cc1cn(C(C)C)c2ncnc(N)c12", "target": "Phosphatidylinositol 4,5-bisphosphate 3-kinase catalytic subunit alpha isoform, with p85 (PIK3CA, Homo sapiens, UniProt P42336)", "observed": "enzyme activity", "action": "inhibitor", "concentration": "1 µM", "quantity": "activity vs control", "value": "97%"}
{"SMILES": "C[C@H](NC(=O)c1cnc2n1[C@](C)(Cc1ccc(C#N)cc1)C(=O)N2c1cc(Cl)c(F)c(Cl)c1)C(=O)NC1(c2ccccn2)CC1", "target": "PIK3CA", "observed": "cell-free assay", "method": "competition with immobilised ligand", "concentration": "1 µM", "quantity": "remaining binding", "value": "100%"}
{"SMILES": "C[C@H]1CCN(c2nccc(-c3cnn4ncccc34)n2)C1", "target": "PIK3CA E545A", "observed": "binding", "concentration": "1 µM", "quantity": "remaining binding", "value": "100%"}
{"SMILES": "Cc1cc(NC(=O)c2cccc(S(F)(F)(F)(F)F)c2)cc(-n2ccn3nc(-c4cccnc4)cc23)c1", "target": "PIK3CA M1043I", "observed": "cell-free assay", "method": "competition with immobilised ligand", "concentration": "1 µM", "quantity": "remaining binding", "value": "30.3%"}
{"SMILES": "CC(=O)Oc1ccc(-c2coc3c4c(c(CC=C(C)C)c(OC(C)=O)c3c2=O)OC(C)(C)C=C4)cc1OC(C)=O", "target": "PIK3CA E545K", "observed": "enzyme activity", "action": "inhibitor", "method": "ADP detection", "concentration": "10 µM", "quantity": "remaining activity", "value": "37.6%"}
